{"data": "Published values gathered from unrelated publications", "target": "Serine/threonine-protein kinase TBK1 (TBK1, Homo sapiens, UniProt Q9UHD2)", "Sequence (Q9UHD2 1-729, as in one of the studies)": "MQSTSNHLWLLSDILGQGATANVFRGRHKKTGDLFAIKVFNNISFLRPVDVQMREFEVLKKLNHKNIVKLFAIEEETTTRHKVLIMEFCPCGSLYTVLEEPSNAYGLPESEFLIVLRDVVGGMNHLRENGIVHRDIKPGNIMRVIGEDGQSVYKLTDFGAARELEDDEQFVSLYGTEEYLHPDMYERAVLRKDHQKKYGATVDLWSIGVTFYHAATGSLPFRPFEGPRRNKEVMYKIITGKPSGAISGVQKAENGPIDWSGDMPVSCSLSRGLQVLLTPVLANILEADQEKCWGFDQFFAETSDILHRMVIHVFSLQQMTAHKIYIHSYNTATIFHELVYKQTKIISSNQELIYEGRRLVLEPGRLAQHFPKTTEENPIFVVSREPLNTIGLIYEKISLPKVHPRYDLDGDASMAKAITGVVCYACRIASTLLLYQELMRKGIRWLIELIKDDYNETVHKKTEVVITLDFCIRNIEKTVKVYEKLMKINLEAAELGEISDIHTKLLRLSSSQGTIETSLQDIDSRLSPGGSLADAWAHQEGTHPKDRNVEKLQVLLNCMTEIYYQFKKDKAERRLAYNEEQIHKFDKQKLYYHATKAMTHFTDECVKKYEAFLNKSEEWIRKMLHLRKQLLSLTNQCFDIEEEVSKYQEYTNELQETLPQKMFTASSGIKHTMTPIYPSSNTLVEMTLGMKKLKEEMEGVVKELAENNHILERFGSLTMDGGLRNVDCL"}
{"Compound": "CC(=O)N1CCC(c2ccc(C(=O)NC(=N)N)cc2C(F)(F)F)CC1", "test": "cell-free assay, competition with immobilised ligand", "conditions": "1 µM", "remaining binding [%]": 100}
{"Compound": "C[C@H]1CCN(c2nccc(-c3cnn4ncccc34)n2)C1", "test": "binding", "conditions": "1 µM", "remaining binding [%]": 80}
{"Compound": "CC(C)(O)c1cncc(-c2nc3ccc(F)cc3n2C2CC2)c1", "test": "cell-free assay, competition with immobilised ligand", "conditions": "1 µM", "remaining binding [%]": 72}
{"Compound": "N[C@H]1CCN(c2nccc(-c3cnn4ncccc34)n2)C1", "test": "binding", "conditions": "1 µM", "remaining binding [%]": 100}
{"Compound": "Cc1cnc(Nc2ccc(C(=O)N3CCC(N4CCCC4)CC3)cc2)nc1-c1cc2ccccc2s1", "test": "binding, competition with immobilised ligand", "conditions": "1 µM", "remaining binding [%]": 4.5}
{"Compound": "CN(CCCC(F)(F)F)c1nccc(-c2cnn3ncccc23)n1", "test": "binding", "conditions": "1 µM", "remaining binding [%]": 91}
{"Compound": "COc1cnc(Nc2cccc(S(N)(=O)=O)c2)nc1N1CCN(c2ccccc2)C(=O)C1", "test": "binding, competition with immobilised ligand", "conditions": "1 µM", "remaining binding [%]": 61}
{"Compound": "F[C@@H]1CCN(c2nccc(-c3cnn4ncccc34)n2)C1", "test": "binding", "conditions": "1 µM", "remaining binding [%]": 84}
{"Compound": "O=C(NCC1CCOCC1)c1n[nH]cc1NC(=O)c1c(F)cccc1F", "test": "binding, competition with immobilised ligand", "conditions": "1 µM", "remaining binding [%]": 96}
{"Compound": "O=c1nc(-c2ccccn2)sc2ccccc12", "test": "binding, competition with immobilised ligand", "conditions": "1 µM", "remaining binding [%]": 91}
{"Compound": "O=C(NCCCN1CCOCC1)c1ccc(Nc2ncc(Cl)c(-c3ccc(Cl)s3)n2)cc1", "test": "binding, competition with immobilised ligand", "conditions": "1 µM", "remaining binding [%]": 23}
{"Compound": "FC(F)(F)Oc1cccc(-c2cnc3ccc(-c4ccncc4)nn23)c1", "test": "binding, competition with immobilised ligand", "conditions": "5 µM", "remaining binding [%]": 54}
{"Compound": "O=C(O)[C@@H]1[C@@H](Cn2nnc3ccccc3c2=O)CC[C@H]1C(=O)c1ccc(OCCC2CCOCC2)cc1", "test": "cell-free assay, competition with immobilised ligand", "conditions": "1 µM", "remaining binding [%]": 100}
{"Compound": "Nc1ncc2c(n1)-c1c([nH]c3ccc(C#CC4CC4)cc13)CCCC2", "test": "binding, competition with immobilised ligand", "conditions": "1 µM", "remaining binding [%]": 88}
{"Compound": "CC1=C(C#N)C(c2ccc3c(c2)c(NC(=O)c2ccccc2C)nn3C)C(C#N)=C(C)N1", "test": "cell-free assay, competition with immobilised ligand", "conditions": "1 µM", "remaining binding [%]": 69}
{"Compound": "O=C(c1ccc(Nc2nccc(-c3cc4ccccc4s3)n2)cc1)N1CCC(N2CCCC2)CC1", "test": "binding, competition with immobilised ligand", "conditions": "1 µM", "remaining binding [%]": 27}
{"Compound": "CCN1CCN(Cc2ccc(C(=O)Nc3ccc(C)c(Oc4ccc5c(c4)CC(=O)N5)c3)cc2C(F)(F)F)CC1", "test": "binding, competition with immobilised ligand", "conditions": "1 µM", "remaining binding [%]": 50}
{"Compound": "Cc1cnn2ncc(-c3ccnc(N(C)C)n3)c2c1", "test": "binding", "conditions": "1 µM", "remaining binding [%]": 82}
{"Compound": "COc1cccc(CNC(=O)c2nc3scc(COCc4ccc(C(=O)O)cc4)c3c(=O)[nH]2)c1", "test": "cell-free assay, competition with immobilised ligand", "conditions": "1 µM", "remaining binding [%]": 94}
{"Compound": "c1cnn2ncc(-c3ccnc(N4CCC45COC5)n3)c2c1", "test": "binding", "conditions": "1 µM", "remaining binding [%]": 41}
{"Compound": "C[C@@H](c1ccc(-n2cnc3c(N)ncnc32)cc1)N1CCc2nn(C)c(Cc3ccccc3)c2C1=O", "test": "binding, competition with immobilised ligand", "conditions": "0.1 µM", "remaining binding [%]": 98}
